Reference: ChEMBL document CHEMBL1122937, “[(Aminomethyl)arloxy]acetic acid esters. A new class of high-ceiling diuretics. 3. Variation in the bridge between the aromatic rings to complete mapping of the receptor” (J Med Chem, 1985)
Active and inactive are the calls of the source. The rule behind the calls is not given here.

Key:
[1] = pKa value was evaluated; type: physicochemical
In short: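 UV absorption spectra were recorded in a buffer series spanning the pH range from fully protonated to fully deprotonated phenolic OH. Absorbance vs pH curves were fit by nonlinear regression, solving for the extinction coefficients of both forms and the pKa. For the amine pKa the buffers were extended to pH 12.0.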

[2] = Distribution coefficient in octanol-pH 7.0 phosphate buffer was measured at room temperature; type: physicochemical
Rattus norvegicus [3] = test: Natriuretic potency expressed as oral dose necessary to produce an excretion of 2 mequiv of Na+/kg in the rat urine during the 4 hr period after dosing; type: functional
In short: (§1)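 Rats were dosed orally in dose–response experiments. Urine volume, Na+, K+ and Cl- were measured. ED2 is the oral dose in mg/kg giving excretion of 2 mequiv Na+/kg in urine over the 4 h after dosing.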

Rattus norvegicus [4] = test: Natriuretic potency expressed as oral dose necessary to produce an excretion of 2 mequiv of Na+/kg in the rat urine during the 4 hr period after dosing; Inactive; type: functional, organism-based; in short: as §1
Rattus norvegicus [5] = test: Natriuretic potency expressed as oral dose necessary to produce an excretion of 2 mequiv of Na+/kg in the rat urine during the 4 h period after dosing; Inactive.; type: functional, organism-based; in short: as §1

pKa [1] | logD [2] | Structure (SMILES) | ED2 (Rattus norvegicus [3]) | ED2 (Rattus norvegicus [4]) | ED2 (Rattus norvegicus [5])
8.55 | 1.82 | CCOC(=O)COc1ccc(Oc2ccc(O)c(CN)c2)c(Cl)c1Cl.Cl | 0.8 mg/kg |  | 
 |  | CCOC(=O)COc1ccc(COc2ccc(O)c(CN)c2)c(Cl)c1Cl |  | inactive | 
 |  | CCOC(=O)COc1ccc(Sc2ccc(O)c(CN)c2)c(Cl)c1Cl.Cl | 1 mg/kg |  | 
8.73 | 1.66 | CCOC(=O)COc1ccc(Cc2ccc(O)c(CN)c2)c(Cl)c1Cl.Cl | 7.5 mg/kg |  | 
 |  | CCOC(=O)COc1ccc(-c2ccc(O)c(CN)c2)c(Cl)c1Cl |  | inactive | 
 |  | CCOC(=O)COc1ccc2c(-c3ccc(O)c(CN)c3)noc2c1Cl.Cl | 35 mg/kg |  | 
7.34 | 0.3 | CCOC(=O)COc1ccc(C(=O)c2ccc(O)c(CN)c2)cc1 |  |  | 
6.67 | 1.25 | CCOC(=O)COc1ccc(S(=O)(=O)c2ccc(O)c(CN)c2)c(Cl)c1Cl |  |  | inactive
6.38 | 1.41 | CCOC(=O)COc1ccc(C(=O)c2ccc(O)c(CN)c2)c(Cl)c1Cl.Cl | 2.5 mg/kg |  | 
 |  | CCOC(=O)COc1ccc(C(=O)C(=O)c2ccc(O)c(CN)c2)c(Cl)c1Cl |  | inactive | 
 |  | CCOC(=O)COc1ccc(C(=O)Nc2ccc(O)c(CN)c2)c(Cl)c1Cl |  | inactive | 
 |  | COC(=O)COc1ccc([S+]([O-])c2ccc(O)c(CN)c2)c(Cl)c1Cl.Cl (stereo unspecified) | 16.3 mg/kg |  | 
